Converted amounts (≈) assume the structure as drawn. The source made the active and inactive calls. No cut-off for these calls is given here.
Experiments:
Assay type in all cases: functional, organism-based
[1] = system: Meloidogyne javanica; assay: Nematicidal Activity against Meloidogyne javanica (root-knot nematode) assessed as death/paralysis of nematodes at 25 to 1000 mg/l at 1 day after immersion in test solution
In short: (§1)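 Second-stage juveniles (J2) came from an Italian M. javanica population reared two months on tomato in a glasshouse at 25±2 °C. Solutions at double strength were mixed 1:1 with 15 J2 per well, covered, in the dark at 28 °C. Methanol was ≤1% v/v final, and water and 0.3% tween controls were run. Paralysis was scored at 10×. Five replicates per treatment, experiment done twice. Control-corrected (Schneider-Orelli) EC50 was obtained by regression.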

[2] = system: Meloidogyne javanica; assay: Nematicidal Activity against Meloidogyne javanica (root-knot nematode) assessed as death/paralysis of nematodes at 25 to 1000 mg/l at 1 hr after immersion in test solution; in short: as §1
[3] = system: Meloidogyne javanica; assay: Nematicidal Activity against Meloidogyne javanica (root-knot nematode) assessed as death/paralysis of nematodes at 1 hr after immersion in test solution
In short: (§2)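 J2 of an Italian M. javanica population reared two months on tomato in a glasshouse at 25+2 °C. Pure compounds were made up as double-strength solutions (methanol ≤1% v/v final, tween in water) and mixed 1:1 with 15 J2 per well, covered, dark, 28 °C. Paralysis was scored by microscope, 5 replicates, run twice, Schneider-Orelli corrected, EC50 by regression.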

[4] = system: Meloidogyne javanica; assay: Nematicidal Activity against Meloidogyne javanica (root-knot nematode) assessed as death/paralysis of nematodes at 1 day after immersion in test solution; settings: 24 h; in short: as §2

Compound | Activity [1] | Activity [2] | EC50 [3] | EC50 [4]
CCCCCC=O | inactive | inactive | – | –
CCCCCCC=O | inactive | inactive | – | –
CCCCCCCCC=O [NONANAL] | inactive | – | > 50 µg/mL | –
CCOP(=O)(SC(C)CC)N1CCSC1=O (stereo not given) [FOSTHIAZATE] | – | – | > 25 µg/mL | 15.9 µg/mL (≈ 56.1 µM)
O=Cc1ccco1 [FURFURAL] | – | – | > 25 µg/mL | 21.8 µg/mL (≈ 227 µM)
CCCCCCCC/C=C/C=O | – | – | > 25 µg/mL | > 25 µg/mL
CCCCC/C=C/C=O | – | inactive | – | > 25 µg/mL
CCCCC/C=C/C=C/C=O | – | – | 7.53 µg/mL (≈ 49.5 µM) | 11.7 µg/mL (≈ 76.9 µM)
CCCCCCC/C=C/C=O [TRANS-2-DECENAL] | – | – | 11.8 µg/mL (≈ 76.2 µM) | 20.4 µg/mL (≈ 132 µM)
O=Cc1ccc(CO)o1 [AES-103] | – | – | > 25 µg/mL | > 25 µg/mL

From ChEMBL document CHEMBL3046908, “Nematicidal activity of (E,E)-2,4-decadienal and (E)-2-decenal from Ailanthus altissima against Meloidogyne javanica” (J Agric Food Chem, 2012)
